Screens deposited in PubChem BioAssay by several laboratories.
Apaf-1 inh: inhibitors of human Apaf-1 apoptosome; reconstituted apoptosome caspase-3 activity, DEVD-Rh110 fluorescence; inhibition, % at 20 µM; 330,000 tested, 0.71% active; AID 489030; active = inhibition of at least 40% at 20 µM;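 also: plate controls were DMSO wells for no effect and DEVD-CHO caspase inhibitor wells for full effect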
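Assay system – apoptosome proteins · Medium – Hepes buffer, pH 7.5 · Also added – cytochrome c with DEVD-Rh110 · Timing – 30 min compound preincubation, 50 min activation, room temperature · Detection – Rh110 fluorescence, excitation 480 nm, emission 540 nm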
MEKK3 PB1 HTS: modulators (inhibitors or enhancers) of MEK5 binding to human MEKK3 PB1 domain | 290,000 tested, 1.4% active | Q99759 | binding response (% of control), % at 10 µM | bead-based flow cytometry, Alexa488-MEK5 binding to MEKK3; actives lie on both sides; 0 = blocked by unlabeled MEK5, 100 = vehicle | AID 1529;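 active = binding response more than 3 SD above or below the average of its plate-row segment, actives on both sides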;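 also: Alexa488 bead fluorescence after subtracting the streptavidin-only scavenger bead signal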
PREPL inh: inhibitors of human prolyl oligopeptidase-like enzyme PREPL. Q4J6C6. recombinant PREPL, fluorescence polarization activity-based probe. inhibition, % at 5.96 µM. 320,000 tested, 0.68% active. AID 2751; in the data active = inhibition above about 43%;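 also: 0% = enzyme with DMSO and 100% = wells lacking enzyme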
UBC13 inh: blocks human UBC13 polyubiquitin chain formation. inhibition, % at 20 µM. TR-FRET. P61088. 330,000 tested, 0.47% active; in the data active = inhibition above about 45%, passing the limit was not always enough
Target sequence (P61088 whole entry, looked up): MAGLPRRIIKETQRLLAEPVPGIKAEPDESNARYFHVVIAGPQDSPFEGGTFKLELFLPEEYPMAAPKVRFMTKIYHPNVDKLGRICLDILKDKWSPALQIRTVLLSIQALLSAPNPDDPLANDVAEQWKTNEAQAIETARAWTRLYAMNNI
MEKK2wt PB1 HTS: raises or lowers MEK5 binding to wildtype human MEKK2 PB1 domain; binding response (% of control), % at 10 µM; bead flow cytometry, Alexa488-MEK5 binding to MEKK2 WT; actives lie on both sides; 290,000 tested, 1.1% active; AID 1531; Q9Y2U5; in the data active = binding response below about 67% or above about 130%
MEKK2mut PB1 HTS: signal of MEK5 binding to mutant human MEKK2 PB1 domain | bead flow cytometry, Alexa488-MEK5 binding to MEKK2 mutant | percent response, % at 10 µM | 290,000 tested, 0.35% active | AID 1530; in the data active = percent response above about 24%, passing the limit was not always enough
MEKK2wt confirm: raises or lowers MEK5 binding to wildtype human MEKK2, retest. shares compounds with MEKK3 PB1 HTS. bead flow cytometry, Alexa488-MEK5 binding to MEKK2 WT; actives lie on both sides. binding response (% of control), % at 10 µM. 5,900 tested, 2.4% active. AID 1892; in the data active = binding response below about 16% or above about 210%; inactive = in between
MEKK2mut-MEK5: signal of MEK5 binding to mutant human MEKK2, retest | shares compounds with MEKK3 PB1 HTS | bead flow cytometry, Alexa488-MEK5 binding to MEKK2 mutant | percent response, % at 10 µM | 5,900 tested, 2% active | AID 1893; in the data active = percent response mostly above about 71%, no sharp cut-off; inactive = mostly below about 38%;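 also: higher means compound restores mutant binding toward wildtype level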
MEKK3-MEK5 inh: confirmation of inhibitors of MEK5 binding to human MEKK3; shares compounds with MEKK3 PB1 HTS; 5,900 tested, 1.8% active; binding response (% of control), % at 10 µM; bead flow cytometry, Alexa488-MEK5 binding to MEKK3; active compounds read low; AID 1894;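 active = binding response below 72% of control, or above a set upper limit, though filed actives all read lower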;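 also: 100% = DMSO only wells and 0% = binding blocked by excess unlabeled MEK5; lower values mean stronger disruption of MEK5 binding to MEKK3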
Starred values were filed as active, the others as inactive; . = no result given; ! = not active in a repeat; [ ] = another dose, or the depositor's remark. This is a sample that favours compounds with a hit; in the whole collection about 3.1% have one here.

SMILES	Apaf-1 inh	MEKK3 PB1 HTS	PREPL inh	UBC13 inh	MEKK2wt PB1 HTS	MEKK2mut PB1 HTS	MEKK2wt confirm	MEKK2mut-MEK5	MEKK3-MEK5 inh
COc1ccc(-c2nn(-c3ccccc3)cc2CN(C)CCn2ccnc2C)c(F)c1	17	44*[inhibitor]	23	1	57	-37	90	-3	96
CCN(CC)c1ccc(/C=C/C(=O)c2ccc(Br)cc2)cc1	.	111	-10	.	344*	431*	82	-40	87
CCOC(=O)c1nnn2c1nc(SCC(C)=O)c1ccccc12	-6	132*	-1	6	138*	32	99	-4	100
CCN(CC)CCN(C(=O)c1ccc(S(=O)(=O)N2CCCC2)cc1)c1nc2cc(C)cc(C)c2s1	8	105	6	13	142*	21	135	12	101
O=C1NC2(C=Cc3c(ccc4ccccc34)O2)Oc2ccccc21 (centres undefined)	13	2.0*[inhibitor]	-3	19	2.0*[inhibitor]	-17	91	-2	96
CCOC(=O)c1[nH]c2ccc(OC)cc2c1NC(=O)CCN1CCC(C)CC1	-2	104	-13	11	107	9	.	.	.
Cc1cc(O)c(NC(=S)NC(=O)c2ccc(-c3ccc(Cl)cc3)o2)cc1C	13	108	3	-27	106	7	.	.	.
CC(Oc1ccc(C#N)cc1)C(=O)N1CC=C(c2ccccc2)CC1 (centres undefined)	4	.	-4	5	.	.	.	.	.
CCn1c(N)c(C(=O)NCC2CCCO2)sc1=S (centres undefined)	6	101	0	-14	99	2	.	.	.
CS(=O)(=O)c1ccc2nc(NC(=O)CN3C(=O)C4CC=CCC4C3=O)sc2c1 (centres undefined)	2	138*	2	2	115	5	105	-3	101
CCN1c2ccccc2-c2nc3ccccc3n2C1c1cccs1 (centres undefined)	14	0.0*[inhibitor]	3	7	0.0*[inhibitor]	-5	104	0	105
O=C(N/N=C/c1ccncc1)c1ccccc1[N+](=O)[O-]	-1	99	1	-10	105	6	.	.	.
Cc1cccnc1NC(=O)c1csnn1	8	65*[inhibitor]	14	0	30*[inhibitor]	5	100	1	101
Oc1c(C=C2N=c3ccccc3=N2)sc(=S)n1C1CCCCC1	-8	114	2	-22	53*![inhibitor]	-3	70	-13	97
COc1cc(CNCCSc2nnnn2C)cc(Br)c1OCc1ccccc1F	3	96	-51	15	104	-5	.	.	.
CCOC(=O)Cc1csc(NC(=O)c2ccc3ccccc3n2)n1	18	102	-5	-6	104	4	.	.	.
CCC(Oc1ccccc1)C(=O)N(C)CC(=O)N(CC(C)C)c1c(N)n(CC(C)C)c(=O)[nH]c1=O (centres undefined)	5	.	13	-1	.	.	.	.	.
Cc1nnc(SCc2nnc(-c3cccs3)o2)n1C1CCCCC1	-6	107	-6	7	105	-2	.	.	.
CN1c2ccccc2N(C)C1(C)c1cccc2ccccc12	19	109	25	-40	107	6	.	.	.
O=C(CCC1CCCC1)N1CCN(C(=O)COc2ccccc2)CC1	6	75*[inhibitor]	22	-6	87	-9	96	-10	101
Cc1cc(N/N=C/c2ccc(N(C)C)cc2)nc(NCc2ccccc2)n1	16	103	21	38	229*	75*	247*	89*	117
COc1ccc(NC(=O)Cc2c(SC)c3ccccc3n2Cc2ccccc2)cc1	4	160*	14	-11	109	1	98	-3	100
O=C(CN1CCN(Cc2ccc(Cl)cc2)CC1)N/N=C/c1ccccc1F	-9	68*[inhibitor]	9	5	57*[inhibitor]	-30	103	0	96
CC(=O)Nc1ccc(S(=O)(=O)NCCNc2ccccc2[N+](=O)[O-])cc1	-7	128*	-3	-52	112	0	106	-2	106
COc1ccc(-n2c(SC(C)C(=O)Nc3ccc(NC(C)=O)cc3)nc3ccccc3c2=O)cc1OC (centres undefined)	7	107	7	3	111	10	.	.	.
SMILES	Apaf-1 inh	MEKK3 PB1 HTS	PREPL inh	UBC13 inh	MEKK2wt PB1 HTS	MEKK2mut PB1 HTS	MEKK2wt confirm	MEKK2mut-MEK5	MEKK3-MEK5 inh
Cc1cc(C)c(C#N)c(N2CCSCC2)n1	0	2.0*[inhibitor]	9	11	3.0*[inhibitor]	-31	84	-14	96
Cc1ccc(/C=N/NC(=O)COc2ccc(Cl)c(C)c2)o1	13	100	8	-2	95	-5	.	.	.
CCOC(=O)c1ccc(NC(=O)CN2C(=O)CSCC2=O)cc1	0	132*	13	-2	103	0	96	-2	93
CC1=NNC(=O)C1CCC(=O)N/N=C/c1ccccc1 (centres undefined)	11	103	1	-1	103	-4	.	.	.
COc1ccc(Nc2ccc(C(N)=O)cc2[N+](=O)[O-])cc1	10	57*[inhibitor]	23	-62	84	-3	103	5	105
CS(=O)(=O)c1ccc(Cl)c(NC(=O)COC(=O)Cc2c[nH]c3ccccc23)c1	6	.	2	4	.	.	.	.	.
COc1ccc(-c2cc(C(=O)N/N=C(\C)c3cccnc3)c3ccccc3n2)cc1	6	105	.	4	102	2	.	.	.
Cc1ccc(S(=O)(=O)N(C)C)cc1-n1c(SCC(=O)Nc2ccc(F)c(F)c2F)nc2ccccc2c1=O	11	148*	19	3	106	1	97	-4	104
Cc1ccc(C(=O)N/C(=C\C=C\c2ccccc2)C(=O)NCc2ccco2)cc1	-1	146*	-10	-3	107	0	96	-5	101
CCOC(=O)C1=C(CS(=O)(=O)c2ccccc2)NC(=O)NC1c1ccccc1OC (centres undefined)	-8	104	3	10	103	6	.	.	.
